# Experimental data taken from ChEMBL document CHEMBL3272032, “Antifolate studies. Activities of 40 potential antimalarial compounds against sensitive and chlorguanide triazine resistant strains of folate-requiring bacteria and Escherichia coli” (J Med Chem, 1977).
# Calls of active or inactive are those of the source. The rule behind the calls is not given here.
# How the values were obtained:
# [1] = test system: Enterococcus faecium; test: Fold increase in resistance, ratio of IC50 for chlorguanide triazine-resistant Streptococcus faecium ATCC 8043 to IC50 for sensitive Streptococcus faecium ATCC 8043; assay type: functional
# Procedure, shortened: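 Resistant S. faecium substrain raised by serial transfer in increasing chlorguanide triazine. IC50 (µM, 50% growth inhibition by turbidity) was found for resistant and parent strains in folic acid (0.002 µg/ml) medium. Fold increase taken as IC50 resistant / IC50 sensitive.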
# [2] = test system: Pediococcus; test: Antibacterial activity against sensitive Pediococcus cerevisiae ATCC 808 assessed as reduction in growth in presence of 0.001 ug/ml folinic acid; assay type: functional
# Procedure, shortened: (§1)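 P. cerevisiae grown with folinic acid at 0.001 μg/ml in the earlier-described medium. Turbidity read on a Klett-Summerson colorimeter. IC50 is the micromolar concentration reducing growth to 50% of control. Top concentration was 1000 μg/ml, or 100 μg/ml when supply was limited.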
# [3] = test system: Enterococcus faecium; test: Antibacterial activity against chlorguanide triazine-resistant Streptococcus faecium ATCC 8043 assessed as reduction in growth; assay type: functional, organism-based
# Procedure, shortened: (§2)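 Folate-requiring strains grown in medium with folic acid, 0.002 µg/ml for S. faecium and 0.001 µg/ml for L. casei; P. cerevisiae given folinic acid, 0.001 µg/ml. Resistant substrains came from serial transfer in rising chlorguanide triazine, and the most resistant were used. Compounds tested up to 1000 µg/ml, or 100 µg/ml when supply was limited. Growth read as Klett turbidity; IC50 is the µM concentration giving 50% growth inhibition.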
# [4] = Antibacterial activity against sensitive Pediococcus cerevisiae ATCC 808 assessed as reduction; assay type: functional; procedure, shortened: as §1
# [5] = test system: Lacticaseibacillus casei; test: Fold increase in resistance, ratio of IC50 for chlorguanide triazine-resistant Lactobacillus casei ATCC 7469 to IC50 for sensitive Lactobacillus casei ATCC 7469; assay type: functional
# Procedure, shortened: (§3)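 Resistant substrains were made by serial transfer in rising concentrations of cycloguanil, and the most resistant isolate of each organism was used. Both strains were assayed turbidimetrically under identical conditions. FIR = IC50 of the resistant strain divided by IC50 of the sensitive parent.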
# [6] = test system: Plasmodium berghei; test: Antimalarial activity against Plasmodium berghei infected in sc dosed mouse assessed as active dose required to increase of 100% in mean survival time; assay type: functional; conditions: read-out: MED
# Procedure, shortened: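 Mice received a standard blood-induced P. berghei inoculum and were then treated with one subcutaneous dose of compound suspended in peanut oil. The minimum active dose is the lowest dose that raised mean survival time by 100%.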
# [7] = test system: Lacticaseibacillus casei; test: Antibacterial activity against sensitive Lactobacillus casei ATCC 7469 assessed as reduction; assay type: functional, organism-based; procedure, shortened: as §2
# [8] = test system: Lacticaseibacillus casei; test: Antibacterial activity against sensitive Lactobacillus casei ATCC 7469 assessed as reduction in growth in presence of 0.001 ug/ml folic acid; assay type: functional, organism-based
# Procedure, shortened: (§4)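 Folate-requiring strains in the medium of the earlier assay method. Folic acid was 0.002 μg/ml for S. faecium and 0.001 μg/ml for L. casei. Turbidity read on a Klett-Summerson colorimeter. IC50 is the micromolar concentration reducing growth to 50% of control. Top concentration was 1000 μg/ml, or 100 μg/ml if supply was limited.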
# [9] = test system: Lacticaseibacillus casei; test: Antibacterial activity against chlorguanide triazine-resistant Lactobacillus casei ATCC 7469 assessed as reduction in growth; assay type: functional, organism-based; procedure, shortened: as §2
# [10] = test system: Escherichia coli; test: Antibacterial activity against sensitive Escherichia coli ATCC 10536 assessed as reduction in growth in presence of p-aminobenzoic acid; assay type: functional, organism-based
# Procedure, shortened: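 Reversal test. Drug inhibition was challenged with PABA in Sahyun et al. medium plus 0.6% acid-hydrolyzed casein. Growth read as turbidity on a Klett-Summerson colorimeter. Scored as reversal or nonreversal of the drug inhibition.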
# [11] = test system: Lacticaseibacillus casei; test: Antibacterial activity against chlorguanide triazine-resistant Lactobacillus casei ATCC 7469 assessed as reduction in growth in presence of 0.001 ug/ml folic acid; assay type: functional, organism-based; procedure, shortened: as §2
# [12] = test system: Pediococcus; test: Antibacterial activity against chlorguanide triazine-resistant Pediococcus cerevisiae ATCC 808 assessed as reduction in growth in presence of 0.001 ug/ml folinic acid; assay type: functional; procedure, shortened: as §2
# [13] = test system: Plasmodium berghei; test: Antimalarial activity against Plasmodium berghei infected in sc dosed mouse assessed as dose required to survivors for period of 60 days; assay type: functional
# Procedure, shortened: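 Mice infected with a blood-induced P. berghei inoculum were given one subcutaneous dose in peanut oil. Survivors at 60 days counted as cured. The minimum curative dose is the lowest dose that cured any mouse.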
# [14] = test system: Escherichia coli; test: Antibacterial activity against sensitive Escherichia coli ATCC 10536 assessed as reduction in growth; assay type: functional, organism-based
# Procedure, shortened: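 Growth inhibition in Sahyun et al. medium plus 0.6% acid-hydrolyzed casein. Growth read as turbidity on a Klett-Summerson photoelectric colorimeter. IC50 is the micromolar concentration giving 50% growth inhibition. Top concentration was 1000 μg/ml, or 100 μg/ml when compound was limited.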
# [15] = Antibacterial activity against chlorguanide triazine-resistant Pediococcus cerevisiae ATCC 808 assessed as reduction in growth; assay type: functional; procedure, shortened: as §2
# [16] = test system: Enterococcus faecium; test: Antibacterial activity against sensitive Streptococcus faecium ATCC 8043 assessed as reduction in growth in presence of 0.002 ug/ml folic acid; assay type: functional, organism-based; procedure, shortened: as §4
# [17] = test system: Pediococcus; test: Fold increase in resistance, ratio of IC50 for chlorguanide triazine-resistant Pediococcus cerevisiae ATCC 808 to IC50 for sensitive Pediococcus cerevisiae ATCC 808; assay type: functional; procedure, shortened: as §3
# [18] = test system: Enterococcus faecium; test: Antibacterial activity against sensitive Streptococcus faecium ATCC 8043 assessed as reduction in growth; assay type: functional, organism-based; procedure, shortened: as §2
# [19] = test system: Enterococcus faecium; test: Antibacterial activity against chlorguanide triazine-resistant Streptococcus faecium ATCC 8043 assessed as reduction in growth in presence of 0.002 ug/ml folic acid; assay type: functional, organism-based; procedure, shortened: as §2
SMILES,Ratio IC50 [1],inhibition [2],IC50 [3] [µM],IC50 [4] [µM],Ratio IC50 [5],minimal effective dose [6] [mg/kg],IC50 [7] [µM],inhibition [8],IC50 [9] [nM],inhibition [10],inhibition [11],inhibition [12],MCD [13] [mg/kg],IC50 [14] [µM],IC50 [15] [µM],inhibition [16],Ratio IC50 [17],IC50 [18] [µM],inhibition [19]
ClC(Cl)(Cl)c1ccc(C(Cl)(Cl)Cl)cc1,1,Active,1900,959,1,640,1000,Active,990000,Active,Active,Active,640,262,2000,Active,2,2000,Active
Nc1nc(N)c2cc(NCc3ccc(Cl)c(Cl)c3)ccc2n1,330,inactive,2,0.2,0.08,20,0.4,inactive,30,Active,inactive,inactive,80,33,0.7,inactive,3.5,0.006,inactive
CCc1nc(N)nc(N)c1-c1ccc(Cl)cc1 [PYRIMETHAMINE],1300,inactive,10.5,4,0.05,10,5.1,inactive,240,Active,inactive,inactive,40,76,12,inactive,3,0.008,inactive
Nc1ncc(Cc2ccc3c(c2)OCO3)c(N)n1,96.8,inactive,24.2,12.3,0.27,640,0.94,inactive,250,Active,inactive,inactive,640,45,90.1,inactive,7.3,0.25,inactive
Nc1nc(N)c2cc(Sc3ccc(Cl)cc3)ccc2n1,180,inactive,0.18,0.028,0.36,5,0.028,inactive,10,Active,inactive,inactive,40,0.4,0.4,inactive,14.3,0.001,inactive
CCN1CCCC(Nc2cc(C)nc(NC(=N)Nc3ccc(Cl)c(Cl)c3)n2)C1 (centres undefined),0.53,Active,121,32,0.85,20,65.1,Active,55700,Active,Active,Active,40,85,39,Active,1,227,Active
COc1cc(Cc2cnc(N)nc2N)cc(OC)c1OC [TRIMETHOPRIM],15,inactive,1.2,11.7,0.09,> 640,0.19,inactive,17,Active,inactive,inactive,>640,0.4,67.5,inactive,6,0.08,inactive
CCCCN(CCCC)CC(O)c1cc(-c2ccc(Cl)c(Cl)c2)nc2c(Cl)cc(Cl)cc12 (centres undefined),2,Active,572,290,2,5,170,Active,250000,Active,Active,Active,20,182,354,Active,1,327,Active
CN(Cc1cnc2nc(N)nc(N)c2n1)c1ccc(C(=O)N[C@@H](CCC(=O)O)C(=O)O)cc1 [METHOTREXATE],5,inactive,0.01,0.4,0.17,> 640,6e-05,Active,0.01,Active,Active,inactive,>640,143,1.5,Active,4,0.002,Active
Nc1nc(N)c2cc(Oc3cc(Cl)cc(Cl)c3)ccc2n1,144,inactive,1.3,0.12,0.16,320,0.25,inactive,40,Active,inactive,inactive,640,2,1.4,inactive,11.7,0.009,inactive
N=C(N)N/N=C(\c1ccc(F)cc1)c1ccc(C(F)(F)F)cc1,0.6,Active,35,22,1,40,31,Active,30000,Active,Active,Active,160,17,21,Active,1,64,Active
